Assay results from article PMC4120261 (Biofouling, 2013).

Columns and labels:
WspR = WspR (Pseudomonas aeruginosa, UniProt Q9HXT9); test: EnzChek pyrophosphate assay; assay type: biochemical
Summary of the method: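 C-terminally 6×His-tagged WspR is expressed in E. coli BL21(DE3) in LB with 100 μg ml−1 ampicillin at 37 °C, then induced at A600 1.0 with 1 mM IPTG at 18 °C for 12–16 h. Cells are sonicated and the protein is purified by IMAC (500 mM imidazole elution), then Superdex 200 SEC in 25 mM Tris-HCl pH 7.4, 100 mM NaCl, 1 mM DTT. Pyrophosphate released from GTP-to-c-di-GMP conversion is read by EnzChek.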

tDGC-R158A = tDGC-R158A (Thermotoga maritima, UniProt Q9X2A8, R158A); test: EnzChek pyrophosphate assay; assay type: biochemical; details: substrate GTP
Summary of the method: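 C-terminally 6×His-tagged T. maritima tDGC-R158A is expressed in E. coli BL21(DE3) with kanamycin at 37 °C and induced at OD600 0.8 with 0.8 mM IPTG at 25 °C for 4 h. It is French-press lysed and purified on Ni-NTA with a 20–500 mM imidazole gradient in Tris-HCl pH 8.0. Pyrophosphate from GTP conversion is read by a high-throughput-adapted EnzChek assay, giving % inhibition versus untreated enzyme.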

Structure (SMILES)	IC50 (WspR)	% Inhibition of tDGC-R158A (tDGC-R158A; 100 µM)	% Inhibition of tDGC-R158A (tDGC-R158A; 200 µM)
CC(=O)c1c(O)c(C)c(O)c(Cc2c(O)c3c(c(C(=O)/C=C/c4ccccc4)c2O)OC(C)(C)C=C3)c1O [LP 1062, (E)-1-[6-[(3-acetyl-2,4,6-trihydroxy-5-methylphenyl)methyl]-5,7-dihydroxy-2,2-dimethyl-2H-1-benzopyran-8-yl]-3-phenyl-2-propen-1-one]	73.1 µM	–	–
CCOc1ccc(/C=N/NC(=O)c2cc(O)c(O)c(O)c2)cc1CN1CC2CC(C1)c1cccc(=O)n1C2 (stereo not drawn) [LP 3134, N′-((1E)-{4-ethoxy-3-[(8-oxo-1,5,6,8-tetrahydro-2H-1,5-methanopyrido[1,2-a][1,5]diazocin-3(4H)-yl)methyl]phenyl}methylene)-3,4,5-trihydroxybenzohydrazide]	44.9 µM	72.1%	–
Cc1cc2c(C(C)C)c(O)c(O)c(C=O)c2c(O)c1-c1c(C)cc2c(C(C)C)c(O)c(O)c(C=O)c2c1O [LP 3145, 1,1′,6,6′,7,7′-hexahydroxy-5,5′-diisopropyl-3,3′-dimethyl-2,2′-binaphthalene-8,8′-dicarbaldehyde]	70.9 µM	–	–
CN(CCCn1c2c(c(=O)[nH]c1=O)CSCC2)S(=O)(=O)c1ccc(N)cc1 [LP 4010]	102 µM	–	20.5%
